# Compound activity as filed in PubChem.
# MrgX1 antagonist: human MrgX1 receptor antagonism, primary screen. Q96LB2. MRGX1-HEK293 calcium flux, Fluo-4, BAM8-22 antagonism; hits give low values. B-score at 10 µM. 310,000 compounds, 1.3% hits. AID 588676;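 active = calcium-response B-score plate-corrected more than 3 library SD below zero, starting fluorescence within 5 deviations, no agonist response on first addition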;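 note: peak minus trough fluorescence over baseline after final BAM8-22 challenge near maximal dose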
# Target sequence (Q96LB2 whole entry, looked up): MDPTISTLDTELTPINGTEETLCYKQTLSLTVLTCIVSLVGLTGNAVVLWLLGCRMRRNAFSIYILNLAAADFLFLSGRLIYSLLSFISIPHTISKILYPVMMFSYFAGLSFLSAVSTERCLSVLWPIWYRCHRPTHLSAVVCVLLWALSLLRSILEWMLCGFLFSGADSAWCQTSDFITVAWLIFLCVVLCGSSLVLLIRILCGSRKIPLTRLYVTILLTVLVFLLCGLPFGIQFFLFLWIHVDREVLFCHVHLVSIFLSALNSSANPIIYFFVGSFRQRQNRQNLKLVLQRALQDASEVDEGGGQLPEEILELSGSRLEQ
# RGS4 inh: inhibitors of human RGS4. 310,000 compounds, 0.45% hits. P49798. B-score at 10 µM. HEK293 M3R/RGS4 inducible, Fluo-4 calcium flux; hits give high values; triggered by carbachol at its EC20;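 active = B-score, a plate-corrected calcium signal, over three deviations above library mean, with baseline fluorescence within five deviations of library mean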;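 note: RGS4 expression induced by doxycycline in cells with stable M3 receptor; B-score is computed from the integrated fluorescence ratio over baseline after carbachol; higher B-score means a larger calcium signal and so more RGS4 inhibition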
# Target sequence (P49798 whole entry, looked up): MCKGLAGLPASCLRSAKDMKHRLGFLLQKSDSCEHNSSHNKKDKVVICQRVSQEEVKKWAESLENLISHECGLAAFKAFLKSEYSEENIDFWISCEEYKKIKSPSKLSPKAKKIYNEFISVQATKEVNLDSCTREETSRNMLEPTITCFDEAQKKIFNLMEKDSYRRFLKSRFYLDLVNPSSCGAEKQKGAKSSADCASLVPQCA
# MrgX1 allo act: allosterically activates human MrgX1 receptor signaling; 310,000 compounds, 0.63% hits; B-score at 10 µM; MrgX1-HEK293, Fluo-4 calcium flux, FDSS; hits give high values;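 active = plate-corrected calcium response at least 3 library SD above typical, normal starting fluorescence, not activating the receptor alone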;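 note: compound read alongside a low EC10 to EC30 dose of BAM8-22 agonist; peak minus trough fluorescence over baseline measured at the second addition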
# RGS4 pot: RGS4 potentiation or activation. HEK293 M3R/inducible RGS4, carbachol calcium flux Fluo4; hits give low values. B-score at 10 µM. 310,000 compounds, 0.92% hits. AID 463111;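 active = B-score of the integrated calcium signal more than 4 SD below the library mean, with starting fluorescence not abnormally high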;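 note: negative B-score means reduced calcium response which marks RGS4 activation or potentiation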
#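 Assay system: Inducible-RGS4 HEK293 cells carrying M3 receptor | Schedule: Compound preincubation 20 min at room temperature before agonist | Signal: Kinetic calcium fluorescence imaging with Fluo4-AM dye, 2 µM | Read-out basis: B score from integrated fluorescence ratio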
# MrgX1 ag: activates human MrgX1 receptor signaling. Q96LB2. MrgX1-HEK293 cells, Fluo-4 calcium fluorescence, agonist mode; hits give high values. B-score at 10 µM. 310,000 compounds, 0.44% hits. AID 588627;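 active = calcium response B-score plate-corrected fluorescence ratio at least 3 library SD, with starting fluorescence B-score inside 5 SD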
#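 System: HEK293 cells stably expressing human MrgX1 receptor; Dosing: test compound in the initial addition of three; Schedule: overnight plating, then 30 min 37 °C plus 30 min room-temperature dye loading; Detection: kinetic calcium dye fluorescence, Fluo-4 NW; Controls: per-plate positive and negative controls for Z′ factor.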
# An asterisk follows results filed as active; i = inactive; . = no result shown. Most compounds without a hit are left out; they make up all but 3.5% or so of the library.
SMILES,MrgX1 antagonist,RGS4 inh,MrgX1 allo act,RGS4 pot,MrgX1 ag
Cc1ccc(Cl)cc1N1CCN(c2cccc[n+]2C)CC1,i,i,i,-7.35*,i
Cc1nc(N2CCN(c3ccccn3)CC2)c2c(C)c(C(=O)N3CCN(c4cccc(Cl)c4)CC3)sc2n1,i,i,i,-7.08*,i
CN(CC(=O)Nc1ccccc1Oc1ccccc1)Cc1ccccc1F,i,i,i,i,i
CCCNC(=O)Cn1c(-c2ccc(F)cc2)cc(C(=O)OCC)c1C,i,i,i,i,i
O=C(/C=C/c1ccccc1)NC(=S)NNC(=O)c1cccnc1,i,i,i,i,i
Cc1ccc(S(=O)(=O)N2CCC(=O)N(C(COCc3ccc(Cl)c(Cl)c3)Cc3ccccc3)CC2)cc1 (centres undefined),-6.13*,i,i,i,i
Cc1sc(NC(=O)C2CSC3(C)CCC(=O)N23)nc1-c1ccc(F)cc1 (centres undefined),i,i,i,i,i
O=[N+]([O-])c1ccc(C2=NN(c3ccccc3)C(c3ccco3)C2)cc1 (centres undefined),.,i,.,-7.16*,.
COc1ccc(OC)c(C2=C/C(=C/c3ccccn3)C(=O)O2)c1,i,i,i,-7.86*,i
O=[N+]([O-])c1cc(-c2nnc(Nc3ccc(O)cc3)c3ccccc23)ccc1N1CCOCC1,-4.73*,i,i,i,i
O=C(Nc1nc(-c2ccccc2)cs1)c1ccccc1NS(=O)(=O)c1ccc(F)cc1,i,i,i,-7.23*,i
COc1ccc(/C=N/Nc2nc(C)cc(-c3ccccc3)n2)cc1OC,i,i,i,-7.28*,i
N#Cc1c(NC(=O)c2ccc(Cn3cc(Br)cn3)o2)sc2c1CCCCC2,i,i,i,i,i
CC1(C)CC2CC(C)(CN2S(=O)(=O)c2ccc(C(=O)Nc3cc(S(=O)(=O)N4CCOCC4)ccc3Cl)cc2)C1 (centres undefined),i,i,i,-7.22*,i
CCCCC(=O)NC(=S)Nc1ccccc1N1CCCCC1,i,i,i,i,i
COCCN(C(=S)Nc1cccc(C)c1)C(C)c1cccs1 (centres undefined),i,i,i,i,i
OCC1(Cc2ccccc2)CCCN(Cc2ccc(-c3ccco3)cc2)C1 (centres undefined),i,i,i,i,i
COc1ccccc1OCCNC(=O)c1ccco1,i,i,i,i,i
C[n+]1ccccc1/C=C/c1ccc([N+](=O)[O-])cc1,i,i,i,i,i
c1ccc(-n2cnc3cc(NCc4ccccn4)ccc32)cc1,i,i,i,i,i
Cc1cccc(N(C(=O)c2snc(C(N)=O)c2N)C(C(=O)NCC2CCCO2)c2cccs2)c1 (centres undefined),-4.73*,i,i,i,i
Cc1ccc(CN2C3CCCC2CC(NC(=O)c2ccc(C)cc2)C3)cc1 (centres undefined),i,i,i,i,i
COc1cc(C(=O)Nc2nnc(C(F)(F)F)s2)c([N+](=O)[O-])cc1OC,-6.42*,i,i,i,i
COc1ccc(C)cc1N/C(N)=N/c1nc(C)cc(C)n1,i,i,i,i,i
Cc1csc(N(C(=O)Cc2ccccc2F)c2ccccc2)n1,i,i,i,i,i
SMILES,MrgX1 antagonist,RGS4 inh,MrgX1 allo act,RGS4 pot,MrgX1 ag
CCOC(=O)c1nn(-c2ccc(Cl)cc2Cl)c(=N)c(C#N)c1C,-7.53*,i,i,i,i
COC(=O)c1[nH]c2ccccc2c1NC(=O)CN1CCN(Cc2ccc3c(c2)OCO3)CC1,i,i,i,i,i
Cc1ccc2sc(NNC(=O)c3cc(=O)c4ccccc4o3)nc2c1C,-8.74*,i,i,i,i
CCOc1ccc(CSC(=N)N)cc1[N+](=O)[O-],i,i,i,i,45.6*
O=C(N1CCOCC1)N1CCN(C(c2ccccc2)c2ccccc2)CC1,i,i,i,i,i
Cn1c(SCc2ccccn2)nnc1-c1ccncc1,i,i,i,i,i
Cc1nn(Cc2ccccc2)c(Cl)c1/C=C/C(=O)OC(C)C(=O)N1CCCC1 (centres undefined),-5.95*,i,i,i,i
Cc1cccc(C)c1N=Cc1c(C(F)(F)F)[nH][nH]c1=O,i,i,i,i,i
O=C(C1CCCC1)N1CCC(CO)(Cc2ccccc2Cl)CC1,i,i,i,i,i
CCc1ccc(NC(=S)NC2CC3CCCC(C2)N3Cc2ccccc2)cc1 (centres undefined),i,i,i,-8.72*,i
C/C(=N\NC(=O)c1cc(-c2cccc(OC(C)C)c2)nc2ccccc12)c1cccnc1,i,i,i,-9.01*,i
CC(c1ccccc1)N1CC(C(=O)Nc2nccs2)CC1=O (centres undefined),i,i,i,i,i
CCCCCCCCCCCCN1[C@@H](CC(=O)OC)c2cc(C(F)(F)F)ccc2S1(=O)=O,-5.78*,i,i,i,i
CC1C(=O)N2CCCc3cc(S(=O)(=O)N(C)Cc4ccccc4)cc1c32 (centres undefined),i,i,i,i,i
Cc1cccc(CSC(Nc2ccc(F)cc2)=C(C#N)C#N)c1,-6.59*,i,i,i,i
COc1ccc(N(CC(=O)NCCc2ccc(OC)c(OC)c2)S(=O)(=O)c2c(C)noc2C)cc1,i,i,i,i,i
COc1ccc(CCN(C)C(=O)c2cc(-c3ccccc3)nc3ccc(C)cc23)cc1OC,i,i,i,i,i
Cc1ccc(C(=O)C[n+]2cc(Br)cc(Br)c2)cc1,i,i,15*,i,i
CCC(=O)NC(c1cccc([N+](=O)[O-])c1)c1c(OC(C)=O)ccc2ccccc12 (centres undefined),i,i,i,i,i
CCOc1ccc(NC(=O)CN(C)C(=O)c2cn(-c3ccc(F)cc3)nc2-c2cccc(OC)c2)cc1OCC,i,i,i,-7.2*,i
c1ccc(-c2ccc3ccccc3n2)cc1,i,i,i,i,i
O=C1C2CC=CCC2C(=O)N1c1ccc(NCCc2ccc(O)cc2)c([N+](=O)[O-])c1 (centres undefined),-5.24*,i,i,i,i
Cc1nc2ccc(Cl)cc2c(-c2ccccc2Cl)c1CC(=O)O,i,i,i,i,i
Cc1cc2c(cc(C(=O)N3CCC(C(=O)NC4CCCC4)CC3)n2Cc2c(F)cccc2Cl)o1,i,i,i,i,i
COc1ccc(/C=C/C(=O)C2CC2)cc1COc1c(C)cccc1C,i,i,i,-8.53*,i
O=C(C[n+]1cccc(Br)c1)c1ccc(-c2ccccc2)cc1,i,i,i,-7.03*,i
